Laboratory results taken from ChEMBL document CHEMBL1144338, “N-Acyl arylsulfonamides as novel, reversible inhibitors of human steroid sulfatase” (Bioorg Med Chem Lett, 2005).

Experiments:
[1] = target: T1, Steryl-sulfatase (Homo sapiens, UniProt P08842); experiment: Inhibitory concentration against human steroid sulfatase expressed in CHO cells; type: cell-based
T1 sequence (P08842 whole entry): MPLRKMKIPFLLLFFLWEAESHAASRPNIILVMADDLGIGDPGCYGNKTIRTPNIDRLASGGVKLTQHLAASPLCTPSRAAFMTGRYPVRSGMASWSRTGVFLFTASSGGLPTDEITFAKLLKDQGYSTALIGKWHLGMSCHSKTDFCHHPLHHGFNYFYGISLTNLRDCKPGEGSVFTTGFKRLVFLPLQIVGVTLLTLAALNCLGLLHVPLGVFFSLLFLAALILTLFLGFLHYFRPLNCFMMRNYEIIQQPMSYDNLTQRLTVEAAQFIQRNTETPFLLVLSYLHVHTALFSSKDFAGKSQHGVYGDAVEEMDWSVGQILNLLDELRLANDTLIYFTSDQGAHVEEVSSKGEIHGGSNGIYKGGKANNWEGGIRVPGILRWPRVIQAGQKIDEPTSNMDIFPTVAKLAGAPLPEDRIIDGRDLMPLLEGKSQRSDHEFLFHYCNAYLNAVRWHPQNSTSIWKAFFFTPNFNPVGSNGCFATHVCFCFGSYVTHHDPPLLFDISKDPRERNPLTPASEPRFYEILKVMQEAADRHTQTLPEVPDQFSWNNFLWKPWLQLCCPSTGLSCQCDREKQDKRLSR
How it was run: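 Intact recombinant CHO cells overexpressing STS, live-cell variant for reversible inhibitors; 4-methylumbelliferyl sulfate substrate at 0.5 mM, 4 h incubation with inhibitor; fluorimetric read-out of substrate cleavage, IC50 determined.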

[2] = target: T1, Steryl-sulfatase; experiment: Inhibitory constant against human Steroid sulfatase
How it was run: (§1)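 Purified human STS (from recombinant CHO cells) at 37 °C; 4-methylumbelliferyl sulfate cleavage monitored fluorimetrically, substrate varied 0.05–2 mM at several inhibitor concentrations. Initial velocities from the linear phase (fluorescence units per min); Ki calculated from Hanes plots ([S]/v versus [S]).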

[3] = target: T1, Steryl-sulfatase; experiment: Inhibitory concentration against human steroid sulfatase
How it was run: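 Human STS purified to homogeneity from recombinant CHO cells; fluorimetric assay following cleavage of 4-methylumbelliferyl sulfate (fixed at 0.75 mM) at 37 °C, 1 h incubations with or without inhibitor. Initial velocity taken from the linear phase as fluorescence units per min; IC50 derived by a previously described method.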

[4] = target: T1, Steryl-sulfatase; experiment: Inhibitory constant against human steroid sulfatase; how it was run: as §1

Row | SMILES | IC50 [1] [µM] | Ki [2] [nM] | IC50 [3] [nM] | Ki [4] [µM]
1 | CC(C)(C)OC(=O)N1CCC(C(=O)NS(=O)(=O)c2c(Cl)sc(Cl)c2Br)CC1 | 0.27 | 12 | 26 | –
2 | CC(C)(C)OC(=O)N1CCN(C(=O)NS(=O)(=O)c2ccc(Cl)cc2)CC1 | 12 | – | 3600 | 14.5
3 | CC(C)(C)OC(=O)N1CCC(C(=O)NS(=O)(=O)c2ccc(Cl)cc2)CC1 | 9.8 | – | 8600 | 16.1
4 | O=C(Cc1ccccc1)O[C@H]1C[C@H]2CC[C@@H](C1)N2C(=O)NS(=O)(=O)c1ccc(Cl)cc1 | 6.27 | – | 910 | –
5 | CC(C)(C)OC(=O)N1CCC(C(=O)NS(=O)(=O)c2cc(C(F)(F)F)cc(C(F)(F)F)c2)CC1 | 0.78 | – | 210 | 0.22
6 | CC(C)(C)OC(=O)N1CCC(C(=O)NS(=O)(=O)c2cc(Cl)cc(Cl)c2)CC1 | 1.26 | – | – | –
7 | CC(C)(C)OC(=O)N1CCC(C(=O)NS(=O)(=O)c2c(Cl)cccc2Cl)CC1 | 9.9 | – | – | –
